Measured values gathered from unrelated publications.
Protocols differ between the studies behind these lines.
Read-out: cell growth or viability

SMILES | cell line | assay | setting | IC50 [µM]
CN1CCC(NC(=O)c2ccc(-c3cc(C4CC4)c4oc5c(c4c3)CCN(C(=O)/C=C/c3ccc(N)nc3)C5)nn2)C(F)(F)C1 (stereo not drawn) | U2OS | CCK-8 | 72 h | 3.49
O=c1c(C=NNC(=S)Nc2ccccc2)coc2ccccc12 | HeLa | MTT | 24 h | > 100
Nc1ccc(/C=C/C(=O)N2CCc3c(oc4c(-c5ccc(F)cc5)cc(-c5ccc(C(=O)N6CCC(F)(F)CC6)nn5)cc34)C2)cn1 | U2OS | CCK-8 | 72 h | 0.64
O=C(C=Cc1ccccc1)Nc1cc(-c2ccnc(N3CCOCC3)c2)ccn1 | HeLa | MTT | 72 h | 0.402
Nc1ccc(/C=C/C(=O)N2CCc3c(oc4c(-c5ccc(F)cc5)cc(-c5ccc(C(=O)N6CCOCC6)nn5)cc34)C2)cn1 | U2OS | CCK-8 | 72 h | 0.73
Cc1nc(Nc2ccc3c(c2)/C(=C/c2ccccc2C)C(=O)N3C)c2ccccc2n1 | H22 | MTT |  | 4.78
C=CC(=O)N1CCN(c2nc(=O)n(-c3c(C)ccnc3C(C)C)c3nc(-c4c(O)cccc4F)c(F)cc23)[C@@H](C)C1 | NCI-H1792 | ATP luminescence |  | > 1
Cc1nc(Nc2ccc3c(c2)/C(=C/c2ccccc2)C(=O)N3C)c2ccccc2n1 | H22 | MTT |  | 5.34
CC1(C)CCC2(CC1)N[C@@H](C(=O)N[C@@H]1CC[C@@H](C(N)=O)OC1)[C@H](c1ccnc(Cl)c1F)[C@]21C(=O)Nc2cc(Cl)ccc21 | U2OS | resazurin | 72 h | > 2
COc1cc2ncnc(Nc3ccc4c(c3)/C(=C/c3ccccc3)C(=O)N4)c2cc1OC | H22 | MTT |  | > 50
Cc1noc2c1-c1ccccc1C(c1ccc(Cl)cc1)=N[C@H]2CC(N)=O | NB-4 | ATP luminescence | 72 h | 0.76
COc1cc2c3c(n(CCCNCCO)c(=O)c2cc1OC)-c1nc2c(cc1C3=O)OCO2 | L-363 | MTS | 72 h | 0.154
Cc1nc(Nc2ccc3c(c2)/C(=C/c2ccccc2)C(=O)N3Cc2ccccc2)c2ccccc2n1 | H22 | MTT |  | 1.08
COc1cc2c3c(n(CCCn4ccnc4)c(=O)c2cc1OC)-c1nc2c(cc1C3=O)OCO2 | L-363 | MTS | 72 h | 0.232
COc1cc2ncnc(Nc3ccc4c(c3)/C(=C/c3ccccc3)C(=O)N4C)c2cc1OC | H22 | MTT |  | 15.1
